Screens (PubChem)
Sampled rows, rich in hits. Any-hit rate of the full collection: about 2.7%.
OXTR potentiate: human OXTR potentiation | 320,000 compounds, 0.061% hits | CHO-OTR cells, Fluo-8 calcium fluorescence, potentiator mode; 0% = oxytocin EC15, 100% = EC100 | P30559 | AID 2445 | activation, % at 3 µM;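 active = activation above that plate's cutoff, the mean activation of tested compounds plus 3 SD, cut at about 6.6% in these data, passing the limit was not always enough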
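Material: CHO-OTR cells, human receptor; compound dosing: single dose, 3.0 µM nominal final compound concentration; schedule: 6 min compound pre-incubation at room temperature, 100 s kinetic read; measured by: kinetic Fluo-8 calcium fluorescence; read-out basis: % activation vs EC15 and EC100 oxytocin; controls: EC15 oxytocin alone as 0%, 75 nM oxytocin as 100%; replicates: singlicate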
OX1R antag-1: antagonists of human orexin 1 receptor (OX1R); O43613; 330,000 compounds, 1.8% hits; AID 485270; OX1R-expressing cells, FRET antagonist read-out; inhibition, % at 6.6 µM; in the data active = inhibition mostly above about 38%, no sharp cut-off; inactive = mostly below about 40%
OX1R antag-2: human HCRTR1 antagonism | inhibition, % at 5 µM | O43613 | 330,000 compounds, 0.43% hits | CHO/OX1R cells, Fluo-8 calcium fluorescence, orexin A;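 active = inhibition above its plate's threshold, mean inhibition of all tested compounds on the plate plus 3 SD, cut at about 37% in these data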
CHO parental Ca: signal in parental CHO cells, OX1R antagonist counter-screen; parental CHO-K1, ATP-induced calcium, Fluo-8 fluorescence; inhibition, % at 5.6 µM; 330,000 compounds, 0.63% hits; AID 463079;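 active = inhibition above that plate's mean sample inhibition plus 3 SD, cut at about 26% in these data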
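Measured by: calcium-sensitive Fluo-8 fluorescence / Test system: CHO parental line / Controls: ATP-challenged DMSO wells low, unchallenged DMSO wells high / Measure: % inhibition / Compound: single nominal dose of 5.6 µM per compound / Replicates: single well per compound, no replicates / Reagent: ATP as calcium-mobilizing challenge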
OXTR ag: activates the human oxytocin receptor; activation, % at 3 µM; CHO-OTR cells, Fluo-8 calcium fluorescence; normalized: DMSO 0%, oxytocin 100%; 320,000 compounds, 0.32% hits;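 active = activation above the mean of all tested compounds plus 3 SD, cutoff set per screening run, cut at about 20% in these data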;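 note: peak over basal fluorescence ratio from a 100 s FLIPR kinetic read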
V1aR counter: V1a receptor agonism, counter-screen for OXTR agonists; P37288; CHO-V1R cells, Fluo-8 calcium fluorescence, agonist mode; 0% DMSO, 100% 3 nM vasopressin; activation, % at 3 µM; 320,000 compounds, 0.25% hits; AID 2797;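 active = activation above the mean activation of all tested compounds plus 3 SD, per screening run, cut at about 20% in these data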;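 note: signal is peak over basal fluorescence ratio across a 100 second FLIPR read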
Target sequence (P37288 whole entry, looked up): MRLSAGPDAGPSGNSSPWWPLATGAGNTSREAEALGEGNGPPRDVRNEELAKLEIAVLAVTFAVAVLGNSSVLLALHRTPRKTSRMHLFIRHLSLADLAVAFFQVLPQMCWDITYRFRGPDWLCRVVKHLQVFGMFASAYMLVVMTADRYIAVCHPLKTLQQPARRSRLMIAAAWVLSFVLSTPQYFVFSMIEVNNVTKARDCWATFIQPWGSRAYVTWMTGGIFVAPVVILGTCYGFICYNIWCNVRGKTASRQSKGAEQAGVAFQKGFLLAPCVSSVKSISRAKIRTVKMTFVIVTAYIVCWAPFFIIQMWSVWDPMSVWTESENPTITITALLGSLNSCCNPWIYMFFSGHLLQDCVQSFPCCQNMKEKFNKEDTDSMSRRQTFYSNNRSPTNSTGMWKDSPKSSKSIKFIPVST
Numbers stand for hits; i = inactive; nt = no result shown.

SMILES	OXTR potentiate	OX1R antag-1	OX1R antag-2	CHO parental Ca	OXTR ag	V1aR counter
COc1ccc(NC(=O)c2oc3ccccc3c2NC(=O)COc2ccccc2OC)c(OC)c1	i	i	i	i	i	i
Cc1ccsc1C(=O)NNC(=O)c1cccc(S(=O)(=O)N2CCCC2)c1	i	i	i	i	i	i
CCCN(CC(=O)Nc1ccccc1OC)C(=O)Cc1ccc2c(c1)CCC2	i	48.4	i	i	i	i
Cc1nc2ccccc2nc1SCC(=O)c1ccccc1	i	i	i	52	i	i
Nc1nc(-c2ccccc2)[nH]c(=O)c1N=O	i	58	i	i	i	i
Cc1nc(SCc2nc3ccccc3[nH]2)c2oc3cc(Br)ccc3c2n1	i	48	i	i	i	i
O=C(COc1ccc(Br)cc1)N1CCN(c2ncccn2)CC1	i	i	i	i	i	i
Cc1ccc(S(=O)(=O)NC2CCSC2=O)cc1C (centres undefined)	i	i	i	i	i	i
COc1ccc(N2CCN(C(=O)CN3C(=O)NC(C)(C4CC4)C3=O)CC2)cc1 (centres undefined)	i	i	i	i	i	i
COc1n[nH]c2nncnc12	i	121.2	i	i	i	i
CCOc1cc(C)c(S(=O)(=O)Nc2ccc3cn[nH]c3c2)cc1C	i	i	i	48	i	i
Cn1ccnc1C(=O)c1ccc(NN)c([N+](=O)[O-])c1	i	53	i	i	i	i
COc1cc(/C=C(\C#N)c2nc3c(s2)CCCC3)ccc1O	i	i	94.4	82.3	60.0	57.3
Cc1cccc(NS(=O)(=O)c2nnc(NC(=O)c3cccc(C)c3)s2)c1	i	63	i	i	i	i
CCc1ccccc1NC(=O)CN1CCN(C(=O)CCC(=O)N2CCC(c3ccccc3)=N2)CC1	i	i	i	i	i	i
Cc1cc(C)cc(NC(=O)C2CCCN(S(=O)(=O)c3c(C)noc3C)C2)c1 (centres undefined)	i	72	i	i	i	i
CC(CC(=O)Nc1nnc(CC(C)(C)C)s1)c1ccccc1 (centres undefined)	i	i	i	i	i	i
COC(=O)[C@H](Cc1ccccc1)NC(=O)Cn1cnc2c(NCc3ccccc3)ncnc21	nt	i	i	i	nt	nt
Cc1cc(O)c(-c2cc(C(=O)Nc3cccnc3)[nH]n2)cc1C	i	i	i	i	i	i
O=C(NC1CC2CCC(C1)N2Cc1ccccc1)c1ccccc1Br (centres undefined)	i	i	i	i	i	i
CC(C)(C)c1ccc(OCc2ccc(C(=O)Nc3cccnc3)o2)cc1	i	i	i	29.2	i	i
CCN(CC(=O)Nc1c(F)cccc1F)C(=O)CNC(=O)c1ccc(Br)o1	i	60	i	i	i	i
O=C(N/N=C/c1c(O)ccc2ccccc12)c1ccc(Br)o1	i	i	i	i	20	22
O=C(Cn1nc(-c2ccc(Cl)cc2)ccc1=O)NCc1ccc2c(c1)OCO2	i	i	i	i	i	i
Cc1cc(OCCCCOc2ccc(S(N)(=O)=O)c(C)c2)ccc1S(N)(=O)=O	i	i	i	i	i	i
SMILES	OXTR potentiate	OX1R antag-1	OX1R antag-2	CHO parental Ca	OXTR ag	V1aR counter
O=C(NCc1ccco1)C1CCN(C(=O)c2cc3sccc3n2Cc2ccc(Cl)cc2)CC1	i	i	69	37	i	i
CC(NS(=O)(=O)OCC(Cl)(Cl)Cl)c1ccc(C(C)(C)C)cc1 (centres undefined)	i	i	i	64.1	i	i
COc1ccccc1CNC(=O)c1cccnc1	i	i	i	i	i	i
O=C(CSc1ccccc1)Nc1ccc(Cl)c(S(=O)(=O)N2CCOCC2)c1	i	40	i	i	i	i
Fc1ccc(NCc2nnc(SCc3nnc(-c4ccccc4)o3)n2Cc2ccccc2)cc1	i	i	73	51	i	i
Cc1cc2nc(SCCOC(=O)Nc3ccccc3)nc(C)c2cc1C	i	72	i	i	i	i
COc1ccc(C(=O)CSc2ccc(-c3ccccc3)nn2)cc1	i	68.6	i	i	i	i
Cc1ccc(-c2cc(C(=O)N/N=C/c3ccccc3)n[nH]2)o1	i	i	i	i	i	i
CCOc1ccccc1NC(=O)C1CCCN(S(=O)(=O)c2cccc3nsnc23)C1 (centres undefined)	i	i	i	i	i	i
Nc1c(C(=O)CSc2nc(-c3ccccc3)cs2)c(=O)[nH]c(=O)n1C1CC1	i	i	i	i	i	i
COCCCNC(=O)C[C@H]1C[C@H](C(=O)N2CCOCC2)[C@@]2(C)c3[nH]c4cc(CCC(=O)N(C)C)ccc4c3CCN2C1=O	nt	i	i	i	nt	nt
CCN(CC(=O)Nc1ccccc1C(F)(F)F)C(=O)Cc1ccc2c(c1)CCC2	i	i	i	i	i	i
COc1ccc(C(=O)Nc2cc3c(cc2OC)CCCC3)cc1Br	i	72	i	31	i	i
COc1cc(/C=N/NC(=O)c2ccc3c(c2)OCCO3)c(Br)c(Br)c1O	i	65	i	i	i	i
O=P(OC1CCCCC1)(OC1CCCCC1)C(O)c1c(Cl)cccc1Cl (centres undefined)	i	45	i	i	i	i
Cc1ccccc1C(=O)NNC(=O)C(=O)Nc1cccc(Cl)c1C	i	i	i	i	i	i
Cc1ccc2c(c1)COc1c3ccc(C(=O)NCCO)cc3nn1-2	i	61	i	i	i	i
COc1ccc2cc(-c3ccccc3)c(=O)oc2c1	i	i	i	i	i	i
COc1ccc(NS(=O)(=O)c2cc(NC(=O)c3ccc(=O)[nH]n3)ccc2N2CCOCC2)cc1	i	i	i	i	i	i
Cc1ccc(C(=O)N2CC(C)SC2=Nc2cccc(S(=O)(=O)N(C)C)c2)cc1 (centres undefined)	i	i	i	i	i	i
COc1ccc(OC)c(NC(=O)COC(=O)c2c3c(nc4ccccc24)CCCC3)c1	i	56.6	i	i	i	i
C/C(CC(=O)Nc1ccc(C)c(Cl)c1)=N\NC(=O)c1cccc(O)c1	i	i	i	i	i	i
O=C(NCc1ccccc1)N1CCN(c2ccc(Cl)c(Cl)c2)CC1	i	i	i	41.8	i	i
Cn1c(=O)n(C)c2cc(NC(=O)COc3ccc(F)cc3)ccc21	i	i	i	i	i	i
COc1cccc(C(=O)N(Cc2nc(-c3ccc(C)cc3)no2)C(C)C)c1	i	i	i	i	i	i
O=C(NCc1ccccc1)c1ccccc1C(=O)c1ncc[nH]1	i	i	i	i	i	i
CC(C)(C)C(=O)Nc1ccc(C(=O)CSc2nnc(C3CC3)n2C2CC2)cc1	i	i	i	i	i	i
CCn1c(/C=C/c2ccccc2)nc2ccccc21	i	47.6	i	i	i	i
Cc1ccsc1-c1nc(CSCC(=O)N2CCN(c3ccccc3)CC2)c(C)o1	i	37.8	i	i	i	i
Cc1nnc(N/N=C/c2c(Cl)cccc2Cl)n1N	i	61.1	i	i	i	i
